Source: ChEMBL document CHEMBL5030525, “Design, synthesis and antitumor activity evaluation of trifluoromethyl-substituted pyrimidine derivatives” (Bioorg Med Chem Lett, 2021)
The source made the active and inactive calls. The rule behind the calls is not given here.

Tests used:
NCI-H1975 [1] = experiment: Effect on cell cycle progression in human NCI-H1975 cells assessed a accumulation of cells at G2/M phase at 1 uM measured after 24 hrs by RNase A/PI staining based flow cytometry analysis (Rvb= 5.78%); type: functional
MCF7 = experiment: Antiproliferative activity against human MCF7 cells assessed as inhibition of cell growth measured after 72 hrs by MTT assay; type: functional, cell-based; conditions: MCF7, 72 h
Summary of the method: (§1)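 Cells in log phase were seeded at 3000–5000 per well and cultured 24 h at 37 °C, then exposed to a range of compound concentrations in fresh medium for 72 h. MTT was added and incubated 4 h at 37 °C, formazan was dissolved in DMSO, and absorbance was read at 490 nm. IC50 was taken from survival rate, as mean ± SD of three independent experiments. Stocks were 10 mM in DMSO.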

GES1 = experiment: Cytotoxicity against human GES1 cells assessed as reduction in cell viability measured after 72 hrs by MTT assay; type: cell-based; conditions: GES1, 72 h; summary of the method: as §1
NCI-H1975 [2] = experiment: Induction of apoptosis in human NCI-H1975 cells assessed as increase in Bax protein expression at 1 to 4 uM measured after 48 hrs by western blot analysis; type: functional, cell-based; conditions: dose 1-4 µM
Summary of the method: (§2)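 H1975 cells in dishes were incubated 24 h, then treated at 0, 1, 2 or 4 μM for 48 h. Cells were trypsinised and lysed in RIPA, and protein was quantified by BCA. Proteins were separated by SDS-PAGE, transferred to nitrocellulose, and blocked in 5% skim milk. Primary antibodies were applied overnight at 4 °C, then secondary (1:10000) for 2 h. Detection was by ECL, with GAPDH as control and densitometry.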

PC-3 = experiment: Antiproliferative activity against human PC-3 cells assessed as inhibition of cell growth measured after 72 hrs by MTT assay; type: functional, cell-based; conditions: PC-3, 72 h; summary of the method: as §1
NCI-H1975 [3] = experiment: Inhibition of colony formation in human NCI-H1975 cells at 4 uM measured after 9 days by crystal violet staining based microscopic analysis relative to control; type: functional; conditions: NCI-H1975, 216 h, time 9 day
Summary of the method: (§3)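 Log-phase cells were seeded at 1000 per well, incubated about 24 h, then exposed to 0, 1, 2 or 4 μM for 9 days. Cells were PBS-washed, fixed with ice-cold methanol for 30 min, and stained with crystal violet for 30 min. Plates were photographed and colonies examined by microscopy.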

NCI-H1975 [4] = experiment: Effect on cell cycle progression in human NCI-H1975 cells assessed a accumulation of cells at G1 phase at 2 uM measured after 24 hrs by RNase A/PI staining based flow cytometry analysis (Rvb= 42.16%); type: functional
NCI-H1975 [5] = experiment: Induction of apoptosis in human NCI-H1975 cells assessed as increase in total apoptotic cells at 4 uM measured after 48 hrs by Annexin V-FITC/PI staining double staining based flow cytometry analysis (Rvb= 3.86%); type: functional
NCI-H1975 [6] = experiment: Induction of apoptosis in human NCI-H1975 cells assessed as broken nucleus at 2 to 4 uM measured after 48 hrs by DAPI staining based fluorescence microscopic analysis; type: functional, cell-based; conditions: dose 2-4 µM
Summary of the method: (§4)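 H1975 cells were seeded at 2×10^5 per well and incubated 24 h, then exposed to 0, 2 or 4 μM for 48 h. Cells were PBS-washed, fixed in pre-cooled methanol at 4 °C for 10 min, and stained with DAPI in the dark. Nuclear morphology was imaged by fluorescence microscopy.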

NCI-H1975 [7] = experiment: Effect on cell cycle progression in human NCI-H1975 cells assessed a accumulation of cells at G2/M phase at 2 uM measured after 24 hrs by RNase A/PI staining based flow cytometry analysis (Rvb= 5.78%); type: functional
NCI-H1975 [8] = experiment: Effect on cell cycle progression in human NCI-H1975 cells assessed a accumulation of cells at G2/M phase at 4 uM measured after 24 hrs by RNase A/PI staining based flow cytometry analysis (Rvb= 5.78%); type: functional
NCI-H1975 [9] = experiment: Induction of apoptosis in human NCI-H1975 cells assessed as increase in total apoptotic cells at 1 uM measured after 72 hrs by Annexin V-FITC/PI staining double staining based flow cytometry analysis (Rvb= 3.86%); type: functional
MGC-803 = experiment: Antiproliferative activity against human MGC-803 cells assessed as inhibition of cell growth measured after 72 hrs by MTT assay; type: functional, cell-based; conditions: MGC-803, 72 h; summary of the method: as §1
NCI-H1975 [10] = experiment: Induction of apoptosis in human NCI-H1975 cells assessed as nucleus shrinkage at 2 to 4 uM measured after 48 hrs by DAPI staining based fluorescence microscopic analysis; type: functional, cell-based; conditions: dose 2-4 µM; summary of the method: as §4
NCI-H1975 [11] = experiment: Induction of apoptosis in human NCI-H1975 cells assessed as increase in total apoptotic cells at 4 uM measured after 72 hrs by Annexin V-FITC/PI staining double staining based flow cytometry analysis (Rvb= 3.86%); type: functional
NCI-H1975 [12] = experiment: Induction of apoptosis in human NCI-H1975 cells assessed as increase in total apoptotic cells at 1 uM measured after 48 hrs by Annexin V-FITC/PI staining double staining based flow cytometry analysis (Rvb= 3.86%); type: functional
NCI-H1975 [13] = experiment: Induction of apoptosis in human NCI-H1975 cells assessed as appearance of dense particles at 2 to 4 uM measured after 48 hrs by DAPI staining based fluorescence microscopic analysis; type: functional, cell-based; conditions: dose 2-4 µM; summary of the method: as §4
NCI-H1975 [14] = experiment: Antiproliferative activity against human NCI-H1975 cells assessed as inhibition of cell growth measured after 72 hrs by MTT assay; type: functional, cell-based; conditions: NCI-H1975, 72 h; summary of the method: as §1
NCI-H1975 [15] = experiment: Induction of apoptosis in human NCI-H1975 cells assessed as down regulation of Bcl-2 expression at 1 to 4 uM measured after 48 hrs by western blot analysis; type: functional, cell-based; conditions: dose 1-4 µM; summary of the method: as §2
NCI-H1975 [16] = experiment: Induction of apoptosis in human NCI-H1975 cells assessed as increase in P53 expression at 1 to 4 uM measured after 48 hrs by western blot analysis; type: functional, cell-based; conditions: dose 1-4 µM; summary of the method: as §2
NCI-H1975 [17] = experiment: Induction of apoptosis in human NCI-H1975 cells assessed as increase in number of change in apoptotic morphology at 2 to 4 uM measured after 48 hrs by DAPI staining based fluorescence microscopic analysis; type: functional, cell-based; conditions: dose 2-4 µM; summary of the method: as §4
NCI-H1975 [18] = experiment: Effect on cell cycle progression in human NCI-H1975 cells assessed a accumulation of cells at S phase at 1 uM measured after 24 hrs by RNase A/PI staining based flow cytometry analysis (Rvb= 52.06%); type: functional
NCI-H1975 [19] = experiment: Induction of apoptosis in human NCI-H1975 cells assessed as increase in total apoptotic cells at 2 uM measured after 72 hrs by Annexin V-FITC/PI staining double staining based flow cytometry analysis (Rvb= 3.86%); type: functional
NCI-H1975 [20] = experiment: Effect on cell cycle progression in human NCI-H1975 cells assessed a accumulation of cells at S phase at 4 uM measured after 24 hrs by RNase A/PI staining based flow cytometry analysis (Rvb= 52.06%); type: functional
NCI-H1975 [21] = experiment: Effect on cell cycle progression in human NCI-H1975 cells assessed a accumulation of cells at G1 phase at 1 uM measured after 24 hrs by RNase A/PI staining based flow cytometry analysis (Rvb= 42.16%); type: functional
NCI-H1975 [22] = experiment: Effect on cell cycle progression in human NCI-H1975 cells assessed a accumulation of cells at S phase at 2 uM measured after 24 hrs by RNase A/PI staining based flow cytometry analysis (Rvb= 52.06%); type: functional
NCI-H1975 [23] = experiment: Effect on cell cycle progression in human NCI-H1975 cells assessed a accumulation of cells at G1 phase at 4 uM measured after 24 hrs by RNase A/PI staining based flow cytometry analysis (Rvb= 42.16%); type: functional
[24] = Selectivity index, ratio of IC50 for cytotoxicity against human GES1 cells to IC50 for antiproliferative activity against human NCI-H1975 cells; type: toxicity, cell-based; conditions: GES1 cells versus NCI-H1975 cells, read-out: Ratio IC50
Summary of the method: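 Ratio of GES-1 IC50 to H1975 IC50. Both came from the 72 h MTT assay, with IC50 as the mean ± SD of three separate experiments.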

NCI-H1975 [25] = experiment: Inhibition of colony formation in human NCI-H1975 cells measured after 9 days by crystal violet staining based microscopic analysis; type: functional, cell-based; conditions: time 9.0 day; summary of the method: as §3
NCI-H1975 [26] = experiment: Induction of apoptosis in human NCI-H1975 cells assessed as increase in total apoptotic cells at 2 uM measured after 48 hrs by Annexin V-FITC/PI staining double staining based flow cytometry analysis (Rvb= 3.86%); type: functional

## FC(F)(F)c1ccc(CSc2nc(Sc3nncs3)cc(C(F)(F)F)n2)cc1
NCI-H1975 [1]
  Activity: 13.63%
MCF7
  IC50: 8.81 µM
GES1
  IC50: 37.4 µM
NCI-H1975 [2]
  Activity: Active
PC-3
  IC50: 7.88 µM
NCI-H1975 [3]
  inhibition at 4 µM: 90%
NCI-H1975 [4]
  Activity: 31.16%
NCI-H1975 [5]
  Activity: 16.68%
NCI-H1975 [6]
  Activity: Active
NCI-H1975 [7]
  Activity: 21.28%
NCI-H1975 [8]
  Activity: 30.39%
NCI-H1975 [9]
  Activity: 7.7%
MGC-803
  IC50: 10.8 µM
NCI-H1975 [10]
  Activity: Active
NCI-H1975 [11]
  Activity: 29.08%
NCI-H1975 [12]
  Activity: 5.04%
NCI-H1975 [13]
  Activity: Active
NCI-H1975 [14]
  IC50: 2.27 µM
NCI-H1975 [15]
  Activity: Active
NCI-H1975 [16]
  Activity: Active
NCI-H1975 [17]
  Activity: Active
NCI-H1975 [18]
  Activity: 51.84%
NCI-H1975 [19]
  Activity: 17.31%
NCI-H1975 [20]
  Activity: 44.55%
NCI-H1975 [21]
  Activity: 34.53%
NCI-H1975 [22]
  Activity: 47.56%
NCI-H1975 [23]
  Activity: 25.06%
[24]
  selectivity ratio: 16.5
NCI-H1975 [25]
  inhibition: Dose-Dependent Effect
NCI-H1975 [26]
  Activity: 11.13%

## O=c1[nH]cc(F)c(=O)[nH]1 [FLUOROURACIL]
MCF7
  IC50: 8.77 µM
GES1
  IC50: 19.3 µM
PC-3
  IC50: 6.23 µM
MGC-803
  IC50: 9.05 µM
NCI-H1975 [14]
  IC50: 9.37 µM
[24]
  selectivity ratio: 2.06
